# Bioassay records as filed in PubChem BioAssay.
# M1 ag = human M1 muscarinic receptor agonists, primary screen, Fluo-8 calcium fluorescence, CHO-K1 cells, HTS. activation, % at 3 µM. Muscarinic acetylcholine receptor M1 (Homo sapiens), P11229. actives 0.33% (n = 360,000). CHO-K1 hM1, agonist mode; 0% DMSO, 100% acetylcholine EC100;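 active means activation above the run's mean compound activation plus 3 SD, cut at about 16% in these data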;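 further: peak over basal fluorescence ratio within a 140 s kinetic read after compound addition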
# Target sequence (P11229 whole entry, looked up): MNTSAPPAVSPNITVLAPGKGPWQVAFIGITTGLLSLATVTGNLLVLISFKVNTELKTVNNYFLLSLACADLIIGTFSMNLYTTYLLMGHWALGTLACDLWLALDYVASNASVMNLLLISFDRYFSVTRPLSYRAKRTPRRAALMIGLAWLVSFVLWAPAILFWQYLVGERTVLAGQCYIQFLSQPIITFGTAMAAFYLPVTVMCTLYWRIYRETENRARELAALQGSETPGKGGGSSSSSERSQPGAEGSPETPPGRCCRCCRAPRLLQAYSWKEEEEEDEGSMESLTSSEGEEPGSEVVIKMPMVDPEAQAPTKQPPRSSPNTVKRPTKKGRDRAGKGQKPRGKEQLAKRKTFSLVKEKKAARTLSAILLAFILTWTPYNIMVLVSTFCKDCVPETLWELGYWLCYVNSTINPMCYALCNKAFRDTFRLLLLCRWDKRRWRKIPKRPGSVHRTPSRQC
# CHRM1 PAM = human M1 muscarinic receptor positive allosteric modulators, primary screen, CHO-K1 cells, Fluo-8 calcium fluorescence, 1536-well | activation, % at 3 µM | CHO-K1 hM1, ACh EC20; 0% = ACh EC20, 100% = maximal ACh | actives 0.088% (n = 360,000) | Muscarinic acetylcholine receptor M1 (Homo sapiens), P11229; in the data active means activation above about 19%, passing the limit was not always enough
# CHRM5 PAM = human M5 muscarinic receptor positive allosteric modulators, primary screen, CHO-K1 cells, Fluo-8 calcium fluorescence. Muscarinic acetylcholine receptor M5 (Homo sapiens), P08912. CHO-K1 hM5, ACh EC20 PAM; 0% = ACh EC20, 100% = ACh EC100. activation, % at 3 µM. actives 0.3% (n = 360,000);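 active means activation above the run cutoff, the mean activation of all test compounds plus 3 SD, cut at about 18% in these data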
#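 Test system: CHO-K1 hM5 cells / Doses: single-point, 3 µM nominal / Times: Post-acetylcholine fluorescence recording 140 s / Technique: Fluo-8 calcium fluorescence / Measure: Max/basal fluorescence ratio as % of EC20–EC100 ACh window / Benchmarks: low control EC20 acetylcholine (0%), high control EC100 acetylcholine (100%) / Replicates: one well per compound, no replicates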
# CHRM5 agonist = human M5 muscarinic receptor agonists, primary screen, CHO-K1 cells, Fluo-8 calcium fluorescence; Muscarinic acetylcholine receptor M5 (Homo sapiens), P08912; CHO-K1 hM5 cells; 0% DMSO wells, 100% maximal acetylcholine response; activation, % at 3 µM; actives 0.19% (n = 360,000); AID 624037, 2012;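 active means activation above the run's mean over test compounds plus 3 SD, cut at about 23% in these data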;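 further: signal is peak over basal fluorescence ratio across the kinetic read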
# CHRM5 antagonist = human M5 muscarinic receptor antagonists, primary screen, CHO cells, Fluo-8 calcium fluorescence; Muscarinic acetylcholine receptor M5 (Homo sapiens), P08912; CHO-hM5 cells, ACh EC80; inhibition, % at 3 µM; actives 0.59% (n = 360,000);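 active means inhibition above a per-plate cutoff, the mean of that plate's test compounds plus 3 SD, cut at about 27% in these data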;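 further: 0% = acetylcholine EC80 with DMSO and 100% = DMSO without agonist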
# CHRM1 antagonist = human M1 muscarinic receptor antagonists, primary screen, CHO-K1 cells, Fluo-8 calcium fluorescence, 1536-well; CHO-K1 hM1, ACh EC80 antagonist; actives 1.3% (n = 360,000); inhibition, % at 3 µM; AID 588852, 2011; Muscarinic acetylcholine receptor M1 (Homo sapiens), P11229;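 active means percent inhibition above its own plate's cutoff, namely the mean of that plate's compound wells plus 3 SD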;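 further: peak over basal fluorescence ratio during 140 s after agonist addition; 0% = ACh EC80 plus DMSO and 100% = DMSO alone without agonist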
# * = called active by the depositor; . = no result given. Most compounds without a hit are left out; they make up all but 2% or so of the library.
SMILES,M1 ag,CHRM1 PAM,CHRM5 PAM,CHRM5 agonist,CHRM5 antagonist,CHRM1 antagonist
CC1(C(=O)Nc2ccc(Cl)c(Cl)c2)CCN1C(=O)CC1CCCC1 (stereo not given),-7,-3,-6,-3,0,-14
Oc1ccccc1Oc1ncc(Br)c(Cl)n1,-7,6,4,-8,-4,-5
CCCCCCCCCn1ccc(=N)cc1,-8,-20,-13,-17,9,40*
Cc1ccc2oc(C(=O)NCc3ccccc3)cc(=O)c2c1,0,2,-4,2,9,0
CCC(=O)Nc1nc(-c2ccc3c(c2)CC(C)N3S(C)(=O)=O)cs1 (stereo not given),-5,-1,-10,2,-5,-2
CN1CCN(CCNC(=O)c2ccc3nc(-c4ccc(F)cc4)c(-c4ccc(F)cc4)nc3c2)CC1,-5,-21,-2,-9,-10,45*
CC(C)(C)OC(=O)NC1CC2CCCC(C1)N2Cc1ccccc1 (stereo not given),-9,-30,-29,-26,-2,98*
COCc1nnc(NC(=O)CSc2ccc(C)cc2)s1,9,10,0,17,0,-13
C#CCNC(=O)C[C@@H]1C[C@@]2(C(=O)OC)CCCCC=C2N(Cc2ccc(Cl)cc2Cl)C1=O,.,.,1,0,-6,.
COc1ccc(S(=O)(=O)Nc2ccc(Cc3ccncc3)cc2)cc1C,0,-23,-9,-4,4,39*
CCN(CC)c1ccc(-c2nc3cnccc3n2C)cc1,-6,-20,6,-13,-9,39*
Cc1nc2scc(-c3ccccc3)c2c(=O)o1,0,-3,23*,-2,11,21
COCOCCn1cc(CN2CCS(=O)(=O)N(Cc3ccc(-c4ccc(OC)c(OC)c4)cc3)C(CC(C)C)C2=O)nn1 (stereo not given),-1,-9,-5,2,10,2
S=C1NCCN1CC1CCN(CCCC2CCCC2)CC1,-10,-8,-7,-3,14,4
CC(C)(C)OC(=O)CNC(=O)c1[nH]cnc1C(=O)NCCCCCNC(=O)OC(C)(C)C,-1,-21,-39,4,32*,30
COc1cccc(-c2nc(CS(=O)(=O)CC(=O)NCc3ccccc3)c(C)o2)c1,-2,3,7,1,-8,-6
CSc1ccccc1C(=O)C1CCCN(Cc2c(C)n(C)n(-c3ccccc3)c2=O)C1 (stereo not given),-13,-33,-2,-11,0,79*
O=C(NCCN1CCOCC1)c1ccc2c(c1)N(Cc1ccc(Cl)cc1)C(=O)CS2,-11,-29,-5,-6,-1,28*
CN(CCCN1CCCCC1)C(=O)c1cc(COc2ccc(F)cc2F)on1,-7,-21,-5,-8,16,38*
COc1cccc2sc3ccc(C#CC4(O)CCCCC4)cc3c(=O)c12,-7,-13,-14,1,20,41*
Cc1cc(C)c(OCC(=O)Nc2ccccc2N2CCOCC2)c(C)c1,18*,3,5,28*,21,23
O=C(O)c1ccc(-c2nn3c(=O)cc(N4CCNCC4)nc3s2)cc1,-2,10,2,2,3,-19
Cc1onc(-c2c(Cl)cccc2Cl)c1C(=O)N1CCCc2ccccc21,-8,2,-1,-3,9,-6
Cc1ccc2[nH]c3c(N4CCc5ccccc5C4)ncnc3c2c1,4,-15,-23,4,27,30*
Cc1cc(C)c(CN2CCN(C(=O)CC[C@H]3O[C@@H](n4cnc5c(NC(=O)c6ccccc6)ncnc54)[C@H](O)[C@@H]3O)CC2)c(C)c1,-5,2,0,-1,10,-23
SMILES,M1 ag,CHRM1 PAM,CHRM5 PAM,CHRM5 agonist,CHRM5 antagonist,CHRM1 antagonist
COc1ccc(CNc2ncnc3c2[nH]c2ccccc23)cc1,6,-14,-30,9,21,37*
Nc1nonc1-n1nnc(C(=O)N/N=C/c2ccoc2)c1-c1ccccc1,16*,5,2,14,2,-1
O=C(C[n+]1cc(-c2ccc(Cl)cc2)n2c1CCCCC2)c1ccccc1,-8,-8,-8,-14,3,14
CCOc1ccc(C(=O)NCC(C)CN(C)C)cc1OCC (stereo not given),-2,4,22*,-2,18,3
COc1ccc(C2/C(=C(/O)c3ccc(S(=O)(=O)N4CCOCC4)cc3)C(=O)C(=O)N2CCN2CCOCC2)cc1 (stereo not given),-2,10,1,-1,-2,-11
O=C(Nc1ccc(Cl)cc1)Nc1ccc(N2CCOCC2)cc1,-1,-2,-9,2,10,11
N#Cc1ccc(C(S(=O)(=O)Cc2ccccc2)S(=O)(=O)Cc2ccccc2)cc1,-1,-1,1,2,-5,0
COc1ccc(CCn2c(C(C)C)nc3c(c(=O)c4ccccc4n3C)c2=O)cc1,-10,-31,-12,-4,12,39*
CC(=O)Nc1cc(-c2ccc(CO)cc2)cn2c(-c3cccc(C(F)(F)F)c3)cnc12,-3,-7,-4,0,11,3
CCOc1cc(OCC)cc(C(=O)N2CCC[C@H]2C(=O)N2CCC[C@H]2C(=O)NCc2cccc(OC)c2)c1,.,.,-5,1,6,.
O=C(OCCN1C(=O)c2ccccc2C1=O)c1ccco1,-2,4,19*,-8,-7,-9
